This is an account of results in ChEMBL document CHEMBL1125901, “Synthesis and siderophore activity of albomycin-like peptides derived from N5-acetyl-N5-hydroxy-L-ornithine” (1991).

SMILES strings stand for the structures. Calls of active or inactive are those of the source. The rule behind the calls is not given here.

In assay [1] the test system is Shigella flexneri. In words: The relative ability of compound to promote the growth of Shigella flexneri SA 240, a strain lacking the ability to synthesize siderophores was measured as zone stimulation at concentration of 100 uM. It counts as functional. The procedure, abridged:
(§1)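 SA240 (S. flexneri 2a SA100 iucD::Tn5, a siderophore-synthesis mutant) was grown overnight in Luria broth, then seeded at 10^3/mL into Luria agar with the iron chelator EDDA (250 µg/mL). Compounds were made as 10 mM water stocks and diluted in water to the test levels. Sterile disks holding 10 µL were laid on the agar and incubated 18 h at 37 °C. Diameters of the growth-stimulation zones were measured.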

The subject of assay [2] is Shigella flexneri. Kind of assay: The relative ability of compound to promote the growth of Shigella flexneri SA 240, a strain lacking the ability to synthesize siderophores was measured as zone stimulation at concentration of 1 mM. It counts as functional. Put shortly:
as §1

In assay [3] the test system is Shigella flexneri. Kind of assay: The relative ability of compound to promote the growth of Shigella flexneri SA 240, a strain lacking the ability to synthesize siderophores was measured as zone stimulation at concentration of 500 uM. It counts as functional. The procedure, abridged:
as §1

Assay [4] relates to Shigella flexneri. In words: The relative ability of compound to promote the growth of Shigella flexneri SA 240, a strain lacking the ability to synthesize siderophores was measured as zone stimulation at concentration of 5 mM. It counts as functional. The procedure, abridged: as §1
In assay [5] the test system is Shigella flexneri. In words: The relative ability of compound to promote the growth of Shigella flexneri SA 240, a strain lacking the ability to synthesize siderophores was measured as zone stimulation at concentration of 50 uM; NA=No activity. It counts as functional, organism-based. Put shortly: as §1
In assay [6] the test system is Shigella flexneri. In words: The relative ability of compound to promote the growth of Shigella flexneri SA 240, a strain lacking the ability to synthesize siderophores was measured as zone stimulation at concentration of 5 mM; NA=No activity. It counts as functional, organism-based. The procedure, abridged:
as §1

Assay [7] relates to Shigella flexneri. Kind of assay: The relative ability of compound to promote the growth of Shigella flexneri SA 240, a strain lacking the ability to synthesize siderophores was measured as zone stimulation at concentration of 100 uM; NA=No activity. It counts as functional, organism-based. Put shortly:
as §1

With `CC(=O)N(O)CCC[C@H](NC(=O)[C@H](CCCN(O)C(C)=O)NC(=O)[C@@H](N)CCCN(O)C(C)=O)C(=O)N[C@@H](C(=O)O)c1ccccc1`, the Zone of stimulation turned out to be 17 mm in the assay on Shigella flexneri [1], 41 mm with Shigella flexneri [2], 28 mm in the assay on Shigella flexneri [3] and 45 mm in the assay on Shigella flexneri [4]. Moreover, in the assay on Shigella flexneri [5], the Zone of stimulation result was “inactive”.
With `CC(=O)N(O)CCC[C@H](N)C(=O)O`, the Zone of stimulation entry in the assay on Shigella flexneri [6] was “inactive”.
Regarding `CC(=O)N(O)CCC[C@H](NC(=O)[C@H](CCCN(O)C(C)=O)NC(=O)[C@@H](N)CCCN(O)C(C)=O)C(=O)N[C@H](CO)C(=O)N[C@H](CC(=O)O)C(=O)O`, the Zone of stimulation result in the assay with Shigella flexneri [6] is “inactive”.
`CC(=O)N(O)CCC[C@H](NC(=O)[C@H](CCCN(O)C(C)=O)NC(=O)[C@@H](N)CCCN(O)C(C)=O)C(=O)N[C@@H](C(=O)O)c1ccc(O)cc1`: the Zone of stimulation with Shigella flexneri [1] was 15 mm; in the assay on Shigella flexneri [2], 40 mm; with Shigella flexneri [3], 25 mm; with Shigella flexneri [4], 45 mm. Further, the Zone of stimulation result in the assay on Shigella flexneri [5] is “inactive”.
For `CC(=O)N(O)CCC[C@H](NC(=O)[C@H](CCCN(O)C(C)=O)NC(=O)[C@@H](N)CCCN(O)C(C)=O)C(=O)O` the same measures were 13 mm, 37 mm, 30 mm, 40 mm and “inactive”.
On to `CC(=O)N(O)CCC[C@H](NC(=O)[C@H](CCCN(O)C(C)=O)NC(=O)[C@@H](N)CCCN(O)C(C)=O)C(=O)N[C@H](CO)C(=O)O`, for which the Zone of stimulation result with Shigella flexneri [7] was “inactive”. For the same compound, the Zone of stimulation amounted to 12 mm in the assay with Shigella flexneri [2], 12 mm in the assay on Shigella flexneri [3] and 18 mm in the assay with Shigella flexneri [4].
